Data set [1] deals with T1, Sphingosine 1-phosphate receptor 2 (Homo sapiens, UniProt O95136). The data set can be described thus: Antagonist activity at recombinant human S1P2 receptor expressed in CHO cells assessed as EC80 S1P-induced activation incubated for 4 hrs in presence of [35S]GTPgammaS by Topcount reader. In kind it is functional, cell-based. The gist of the method: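 Membranes from stable lines overexpressing recombinant human S1P2, preincubated with PVT-WGA SPA beads, mixed with compound serial dilutions, [35S]GTPγS and S1P at EC80. Incubated 4 h at room temperature, centrifuged, scintillation counted. Antagonist mode; IC50 as geometric mean of ≥2 runs.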
T1 sequence (O95136 whole entry): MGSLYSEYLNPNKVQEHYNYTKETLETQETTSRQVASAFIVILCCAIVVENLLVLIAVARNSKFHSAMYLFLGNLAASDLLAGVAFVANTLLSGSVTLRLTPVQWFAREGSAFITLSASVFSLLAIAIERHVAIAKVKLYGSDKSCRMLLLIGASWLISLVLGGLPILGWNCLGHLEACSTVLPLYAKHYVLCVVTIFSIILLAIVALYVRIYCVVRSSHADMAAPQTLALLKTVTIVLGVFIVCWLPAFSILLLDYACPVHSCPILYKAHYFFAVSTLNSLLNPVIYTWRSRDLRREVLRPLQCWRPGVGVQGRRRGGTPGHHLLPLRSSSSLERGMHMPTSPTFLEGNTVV
In general terms: GTPγS is a poorly hydrolysed GTP analogue; its binding reports G protein activation.

Data set [2] has as its target T1, Sphingosine 1-phosphate receptor 2. Briefly: Antagonist activity at human S1P2 receptor expressed in CHO cells assessed as EC80 S1P-induced calcium flux measured for 3 mins by fluorescence assay. The data set is classed as functional, cell-based. The gist of the method:
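Same dye-loaded, starved human S1P2-CHO cells; after agonist readout, 15 min at 37 °C, then stimulated with S1P at EC80, fluorescence read 3 min. Max/baseline ratio normalized to vehicle and S1P EC80. 10-point 1/3 dilutions from 20 μM final; IC50 derived; geometric mean of ≥2 runs.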
Background: Calcium flux is commonly read through the fluorescence of an indicator in the cells.

The target is the same in data set [3]. The data set can be described thus: Antagonist activity at recombinant human S1P2 receptor in HFL1 cells assessed as inhibition of EC80 S1P-induced IL8 release incubated for 16 to 24 hrs in presence of 2% HSA by ELISA. In kind it is functional, cell-based. The gist of the method:
(§1)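 HFL-1 lung fibroblasts seeded in 96- or 384-well plates, then medium replaced by starvation medium with 1% heat-inactivated FBS, ±1.95% HSA (2% HSA condition), 16–24 h. 10-point 1/3 dilutions, 30 μM top final, 1 h, then S1P at EC80 (without HSA: 1 μM 96-well or 0.5 μM 384-well; with HSA: 5 or 2 μM).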

Data set [4] can be described thus: Intrinsic clearance unbound in human liver microsomes at 1 uM […] by LC-MS/MS analysis. In kind it is ADME, Microsome. On the technique in general: Liver microsomes are a subcellular fraction often used to study metabolism.
The target of data set [5] is T1, Sphingosine 1-phosphate receptor 2. The data set can be described thus: Antagonist activity at recombinant human S1P2 receptor in HFL1 cells assessed as inhibition of EC80 S1P-induced IL8 release incubated for 16 to 24 hrs in absence of HSA by ELISA. The data set is classed as functional, cell-based. The gist of the method: as §1
Data set [6] can be described thus: Intrinsic clearance unbound in mouse liver microsomes at 1 uM […] by LC-MS/MS analysis. In kind it is ADME, Microsome.
In another data set the target is CYP2C19 (Homo sapiens, UniProt P33261). Briefly: Inhibition of recombinant CYP2C19 (unknown origin) at 10 uM. The data set is classed as ADME.
Sequence of CYP2C19 (P33261 whole entry): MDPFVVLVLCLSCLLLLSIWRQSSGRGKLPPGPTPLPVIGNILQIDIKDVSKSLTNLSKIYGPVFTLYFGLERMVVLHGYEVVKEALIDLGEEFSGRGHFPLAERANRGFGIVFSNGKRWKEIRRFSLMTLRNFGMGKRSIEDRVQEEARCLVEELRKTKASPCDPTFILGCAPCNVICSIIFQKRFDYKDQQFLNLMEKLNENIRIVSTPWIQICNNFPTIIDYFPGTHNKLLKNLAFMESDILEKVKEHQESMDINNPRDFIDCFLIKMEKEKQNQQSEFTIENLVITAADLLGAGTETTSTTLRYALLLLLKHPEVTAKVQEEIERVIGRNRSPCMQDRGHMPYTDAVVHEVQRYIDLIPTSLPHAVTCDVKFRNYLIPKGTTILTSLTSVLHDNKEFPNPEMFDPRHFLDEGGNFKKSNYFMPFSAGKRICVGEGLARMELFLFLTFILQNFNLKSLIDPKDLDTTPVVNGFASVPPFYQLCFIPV
The next data set addresses CYP3A4 (Homo sapiens, UniProt P08684). Briefly: Inhibition of recombinant CYP3A4 (unknown origin) at 10 uM. In kind it is ADME.
The next data set concerns the target CYP2C9 (Homo sapiens, UniProt P11712). Briefly: Inhibition of recombinant CYP2C9 (unknown origin) at 10 uM. In kind it is ADME.
For data set [7], the target named is T1, Sphingosine 1-phosphate receptor 2. The data set can be described thus: Antagonist activity at recombinant human S1P2 receptor in HFL1 cells assessed as inhibition of EC80 S1P-induced IL8 release measured as unbound concentration incubated for 16 to 24 hrs in presence of 2% HSA by ELISA. Particulars: filed as antagonist, time 16-24 hrs. The data set is classed as functional, cell-based. An outline of the steps:
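IL8 IC50 from the 2% HSA condition converted to free IC50 = IC50 × fu,medium, where fu,medium is estimated from human plasma protein binding fraction unbound and the serum percentage used in the assay.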

The test system of the next data set is Mus musculus. Briefly: Antifibrotic activity against intranasal bleomycin-induced C57BL/6 mouse lung fibrosis model assessed as reduction in Ashcroft score at 50 mg/kg, po twice daily for 14 days. Particulars: time 14.0 day. In kind it is functional, organism-based. The gist of the method: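 Male C57BL/6 mice (7–8 weeks on arrival, one week acclimation) given bleomycin intranasally; prophylactic oral dosing twice daily for 14 days. Lungs scored histologically by Matsuse-modified Ashcroft score; 14–15 mice per group; Mann–Whitney vs bleomycin/vehicle.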

Data set [8] deals with T1, Sphingosine 1-phosphate receptor 2. The data set can be described thus: Agonist activity at human S1P2 receptor expressed in CHO cells assessed as calcium flux measured for 3 mins by fluorescence assay. The data set is classed as functional, cell-based. Particulars: read-out: IC50 (the source's name). An outline of the steps: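 CHO cells stably overexpressing human S1P2, seeded overnight at 37 °C/5% CO2, washed and starved 1 h in F-12 with 0.1% fatty-acid-free BSA, loaded with Fluo 8 dye with 5 mM probenecid. Compound added, fluorescence read 3 min; max/baseline ratio normalized to vehicle and S1P EC100. 10-point 1/3 dilutions from 23.3 μM final; EC50 derived; geometric mean of ≥2 runs.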

The target is the same in data set [9]. Briefly: Displacement of radio labeled-SIP from human recombinant S1P2 receptor expressed in CHO cell membranes […] by radioligand based competition binding assay. Details: species or system Membrane.

The source made the active and inactive calls. No cut-off for these calls is given here. A value given as a limit tells only on which side of the number the result lay.

Sequence of CYP3A4 (P08684 whole entry): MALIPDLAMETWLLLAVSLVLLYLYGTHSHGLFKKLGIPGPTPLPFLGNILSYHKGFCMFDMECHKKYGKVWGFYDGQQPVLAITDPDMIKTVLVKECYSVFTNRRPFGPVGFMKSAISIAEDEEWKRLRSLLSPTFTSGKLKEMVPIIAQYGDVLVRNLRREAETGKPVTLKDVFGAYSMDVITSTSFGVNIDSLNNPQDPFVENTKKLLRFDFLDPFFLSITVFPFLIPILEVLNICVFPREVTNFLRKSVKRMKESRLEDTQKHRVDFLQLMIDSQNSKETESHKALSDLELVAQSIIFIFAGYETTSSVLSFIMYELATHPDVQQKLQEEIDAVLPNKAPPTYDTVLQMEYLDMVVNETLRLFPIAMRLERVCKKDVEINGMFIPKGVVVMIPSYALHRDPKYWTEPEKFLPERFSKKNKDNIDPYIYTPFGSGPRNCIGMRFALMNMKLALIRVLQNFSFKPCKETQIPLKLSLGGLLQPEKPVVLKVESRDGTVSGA
Sequence of CYP2C9 (P11712 whole entry): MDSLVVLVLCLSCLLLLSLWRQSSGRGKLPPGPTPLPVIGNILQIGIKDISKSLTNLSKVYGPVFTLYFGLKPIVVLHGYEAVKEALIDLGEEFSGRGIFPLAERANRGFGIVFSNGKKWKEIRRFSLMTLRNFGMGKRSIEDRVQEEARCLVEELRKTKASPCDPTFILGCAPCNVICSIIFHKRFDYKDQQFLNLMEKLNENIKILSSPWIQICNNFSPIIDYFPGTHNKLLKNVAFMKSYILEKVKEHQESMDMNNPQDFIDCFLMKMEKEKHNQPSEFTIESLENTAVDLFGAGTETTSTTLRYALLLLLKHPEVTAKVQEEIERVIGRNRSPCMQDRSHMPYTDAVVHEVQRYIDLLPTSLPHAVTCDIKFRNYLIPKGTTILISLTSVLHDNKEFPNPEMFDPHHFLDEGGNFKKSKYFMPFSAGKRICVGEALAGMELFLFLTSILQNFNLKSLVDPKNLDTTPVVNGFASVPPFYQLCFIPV

Broadly, the IC50 is the concentration at which inhibition is half-maximal. Regarding `COCCOc1cc(NC(=O)NCc2cc(C)c(-c3cn(C)nc3C(F)(F)F)nn2)cc(Cl)n1`, the IC50 was found to be 640 µM in data set [1], 412 µM in [2], 3220 nM in data set [3] and 640 nM in data set [5]. Also, the CL free in [4] is less than 1.4 L/h/kg; in data set [6], 19 L/h/kg.
Usually inhibition stands for the percentage by which the read-out fell short of the control. Consider `CCOc1cc(NC(=O)NCc2cc(C)c(-c3cn(C)nc3C(F)(F)F)cn2)cc(Cl)n1`, for which the inhibition at 10 µM on CYP2C19 came out at 100%; at CYP3A4, 83%; at CYP2C9 it was 83%. Besides, the figures for the IC50 in [1], in data set [2] and in data set [5] were 22 µM, 0.011 µM and 22 nM, respectively. Besides, the CL free in data set [4] amounted to 9 L/h/kg; in data set [6] it was 27 L/h/kg.
As for `Cc1cc(CNC(=O)Nc2cc(C(F)(F)F)nc(OCCO)c2C)nnc1-c1cn(C)nc1C(F)(F)F`, the fIC50 in data set [7] was 5.4 nM. Moreover, the IC50 in data set [1] turned out to be 169 µM; in [2] it was 84 µM; in [3] it was 256 nM; in data set [5] it was 160 nM. The same molecule showed a CL free in data set [6] of 5.5 L/h/kg.
Regarding `Cc1ccc(=O)n(-c2ccccc2)c1`, the result in the data set with Mus musculus was Active.
As to `CCOc1cc(NC(=O)NCc2cc(C)c(-c3cn(C)nc3C(F)(F)F)nn2)cc(C#N)n1`, the fIC50 in [7] was determined as 3 nM. In addition, the IC50 in data set [1] worked out at 35 µM; in data set [2], 11 µM; in data set [3], 67 nM; in [5], 35 nM. For the same molecule, the CL free in data set [4] is less than 1.7 L/h/kg; in data set [6], less than 6.3 L/h/kg.
Consider `CCOc1nc(Cl)cc(NC(=O)NCc2cc(C)c(-c3cn(C)nc3C(F)(F)F)nn2)c1C`, for which, in [7], the fIC50 is 0.16 nM. Moreover, the IC50 is 15 µM in [1], 8.8 µM in data set [2], 32 nM in [3] and 15 nM in [5]. For the same molecule, the values for the CL free in data set [4] and in data set [6] were less than 7.6 L/h/kg and less than 32 L/h/kg, respectively.
As for `Cc1cc(CNC(=O)Nc2cc(OCC(O)CO)nc(C(F)(F)F)c2)nnc1-c1cn(C)nc1C(F)(F)F` (centres undefined), the IC50 in data set [1] was greater than 11000 µM; in data set [2], greater than 6.61 µM; in data set [3] it was greater than 10000 nM; in [5] it was greater than 11000 nM. For the same molecule, the CL free in data set [4] was 1.9 L/h/kg; in [6] it was less than 4.6 L/h/kg.
In the case of `Cc1cc(NNC(=O)Nc2cc(Cl)nc(Cl)c2)ncc1N(C)C`, the EC50 in data set [8] was greater than 23 µM. Also, the figures for the IC50 in data set [1] and in data set [2] were 5.3 µM and 3.6 µM, respectively.
As for `Cc1cc(CNC(=O)Nc2cc(Cl)nc(OCC(F)F)c2)nnc1-c1cn(C)nc1C(F)(F)F`, the fIC50 in data set [7] is 1.3 nM. Moreover, the IC50 in data set [1] amounted to 36 µM; in [2], 7.2 µM; in data set [3], 71 nM; in data set [5], 36 nM. Also, the CL free in data set [4] is less than 3 L/h/kg; in [6], less than 10 L/h/kg.
As to `Cc1cc(NNC(=O)Nc2cc(Cl)nc(Cl)c2)ncc1-c1cn(C)nc1C`, the results for the IC50 in [9], in [1] and in [2] were 190 nM, 0.8 µM and greater than 1.4 µM, respectively. Besides, the EC50 in [8] is greater than 23 µM.
As for `CCOc1cc(NC(=O)NCc2cc(C)c(-c3cn(C)nc3C)cn2)cc(Cl)n1`, the EC50 in [8] worked out at 4.7 µM. Further, the IC50 in data set [1] is 0.32 µM; in [2], 0.04 µM; in data set [5], 0.032 nM. Also, the CL free in data set [6] turned out to be 42 L/h/kg.
As for `CCOc1nc(C)cc(NC(=O)NCc2cc(C)c(-c3cn(C)nc3C(F)(F)F)nn2)c1Cl`, the fIC50 in data set [7] came out at 0.55 nM. The IC50 came out at 26 µM in data set [1], 8.7 µM in data set [2], 49 nM in data set [3] and 26 nM in data set [5]. Besides, the figures for the CL free in [4] and in [6] were less than 1.5 L/h/kg and 15 L/h/kg, respectively.
Regarding `CCOc1nc(C)cc(NC(=O)NCc2cc(C)c(-c3cn(C)nc3C(F)(F)F)nn2)c1C#N`, the IC50 was greater than 20000 µM in [1], greater than 20 µM in [2], greater than 30000 nM in data set [3] and greater than 20000 nM in data set [5]. Also, the CL free in [6] is 136 L/h/kg.
As to `Cc1cc(NNC(=O)Nc2cc(Cl)nc(Cl)c2)ncc1C#N`, the EC50 in [8] is greater than 23 µM. Moreover, the IC50 in [1] is 7 µM; in [2] it was 6 µM.
In the case of `CCOC(=O)c1cc(C)cc(NNC(=O)Nc2cc(Cl)nc(Cl)c2)n1`, the figures for the IC50 in data set [9], in data set [1] and in [2] were 300 nM, 2.1 µM and 0.76 µM, respectively. Besides, the EC50 in data set [8] is greater than 23 µM.
Consider `CCOc1nc(C#N)cc(NC(=O)NCc2cc(C)c(-c3cn(C)nc3C(F)(F)F)nn2)c1C`, for which the fIC50 in data set [7] came to 0.19 nM. Besides, the IC50 in [1] worked out at 24 µM; in data set [2], 7.1 µM; in data set [3], 17 nM; in [5], 24 nM. Moreover, the CL free in [4] was less than 2.1 L/h/kg; in data set [6], less than 9.8 L/h/kg.
In the case of `Cc1cc(CNC(=O)Nc2cc(OCCO)nc(C(F)(F)F)c2)nnc1-c1cn(C)nc1C(F)(F)F`, the fIC50 in data set [7] is 87 nM. The IC50 in data set [1] came out at 704 µM; in data set [2], 348 µM; in [3], 810 nM; in data set [5], 704 nM. Besides, the figures for the CL free in data set [4] and in data set [6] were less than 1.4 L/h/kg and 6.1 L/h/kg, respectively.
On to `CCOc1cc(NC(=O)NCc2cc(C)c(-c3cn(C)nc3C(F)(F)F)nn2)cc(C)n1`, for which the fIC50 in [7] is 15 nM. For the same molecule, the IC50 was 242 µM in data set [1], 54 µM in [2], 194 nM in [3] and 242 nM in data set [5]. Also, the CL free in data set [4] was less than 0.9 L/h/kg; in [6], less than 3.5 L/h/kg.
Take `Cc1cc(NNC(=O)Nc2cc(Cl)nc(Cl)c2)ncc1-c1cnn(C)c1`: the IC50 in [9] came out at 1200 nM; in data set [1], 3.4 µM; in [2], 2.6 µM. Moreover, the EC50 in [8] was greater than 23 µM.

The values above are taken from ChEMBL document CHEMBL4834436, “Discovery of the S1P2 Antagonist GLPG2938 (1-[2-Ethoxy-6-(trifluoromethyl)-4-pyridyl]-3-[[5-methyl-6-[1-methyl-3-(trifluoromethyl)pyrazol-4-yl]pyridazin-3-yl]methyl]urea), a Preclinical Candidate for the Treatment of Idiopathic Pulmonary Fibrosis” (J Med Chem, 2021).
